Assay results from different studies.
Compare with care: the assays were run in different laboratories.
Read-out: cell growth or viability

| Structure (SMILES) | cell line | assay | setting | IC50 [nM] |
| --- | --- | --- | --- | --- |
| Cc1cc(C)cc(COc2cc3c(cc2OCc2cc(C)cc(C)c2)[C@H]2C[C@](O)(Cc4cn(Cc5ccc(Cl)c(Cl)c5)nn4)C[C@H](C)N2CC3)c1 | ASPC1 | MTT |  | 606 |
| Cc1c[nH]c(/C=C2\C(=O)Nc3ccccc32)c1CCC(=O)O | RT-4 | MTT | 5 days | 2000 |
| Cc1cc(C)cc(COc2cc3c(cc2OCc2cc(C)cc(C)c2)[C@H]2C[C@](O)(Cc4cn(CCOCCOCCOCC(=O)N[C@H](C(=O)N5C[C@H](O)C[C@H]5C(=O)NCc5ccc(-c6scnc6C)cc5)C(C)(C)C)nn4)C[C@H](C)N2CC3)c1 | ASPC1 | MTT |  | 730 |
| NCCOc1cc(NC(=O)c2cc(OCc3ccc(F)cc3)cc(C(=O)Nc3cc(OCCN)c4ccccc4n3)n2)nc2ccccc12 | WI-38 | ATP luminescence | 72 h | 4900 |
| CC(C)c1ccc(C2C(C#N)=C3N=C(N)c4ccccc4N3C3=C2C(=O)CCC3)cc1 (stereo not drawn) | HMC3 | imaging |  | 49100 |
| COc1cc(Nc2nccc(-c3cnn4nc(OC)ccc34)n2)cc(C(F)(F)F)c1 | RERF-LC-MS | ATP luminescence |  | 590 |
| NCCCOc1cc(NC(=O)c2cccc(C(=O)Nc3cc(OCCCN)c4ccccc4n3)n2)nc2ccccc12 | WI-38 | ATP luminescence | 72 h | 1600 |
| CC(C)C[C@H](NC(=O)[C@H](Cc1ccccc1)NC(=O)c1cnccn1)B(O)O | DV-90 | ATP luminescence |  | 13 |
| C=CC(=O)Nc1cc(Nc2nccc(-c3cn(C4CC4)c4ccccc34)n2)c(OC)cc1N(C)CCN(C)C | HCC827 | ATP luminescence | 72 h | 3.3 |
| C/C=C/C(=O)Nc1ccc(CCn2cc(C[C@@]3(O)C[C@@H]4c5cc(OCc6cc(C)cc(C)c6)c(OCc6cc(C)cc(C)c6)cc5CCN4[C@@H](C)C3)nn2)cc1 | ASPC1 | MTT |  | 870 |
| CCn1c(=O)c(-c2ccc(-c3cncs3)cc2Cl)cc2cnc(Nc3ccc(N4CCN(C)CC4)cc3)nc21 | HPAF-II | MTT | 24 h | 7900 |
| O=C(Nc1cc(OCCN2CCCC2)c2ccccc2n1)c1cc(OCc2ccc(F)cc2)cc(C(=O)Nc2cc(OCCN3CCCC3)c3ccccc3n2)n1 | WI-38 | ATP luminescence | 72 h | 11400 |
| CCN1CCN(c2ccc(Nc3cc(N(C)C(=O)Nc4c(Cl)c(OC)cc(OC)c4Cl)ncn3)cc2)CC1 | RT-4 | ATP luminescence | 96 h | 9.36 |
| Cc1nc(Nc2ncc(C(=O)Nc3c(C)cccc3Cl)s2)cc(N2CCN(CCO)CC2)n1 | HPAF-II | MTT |  | ~10000 |
| Cc1cc(C)cc(COc2cc3c(cc2OCc2cc(C)cc(C)c2)C2CC(O)(Cc4cn(CCOCCOCCOCCNC(=O)CNc5cccc6c5C(=O)N(C5CCC(=O)NC5=O)C6=O)nn4)CC(C)N2CC3)c1 (stereo not drawn) | ASPC1 | MTT |  | 3210 |
| O=C1C(=Cc2ccccc2)CN(C(=O)c2ccc(C(=O)N3CC(=Cc4ccccc4)C(=O)C(=Cc4ccccc4)C3)cc2)CC1=Cc1ccccc1 | Molt4/C8 |  |  | > 500000 |
| Cc1cc(C)cc(COc2cc3c(cc2OCc2cc(C)cc(C)c2)[C@H]2C[C@](O)(Cc4cn(Cc5cccnc5)nn4)C[C@H](C)N2CC3)c1 | ASPC1 | MTT |  | 674 |
| CNc1nc2ccccc2n2c(-c3cccc(OC)c3)cnc12 | LS174T | neutral red | 96 h | 868 |
